Measurements from ChEMBL document CHEMBL2029200, “Discovery of a novel melanin concentrating hormone receptor 1 (MCHR1) antagonist with reduced hERG inhibition” (Bioorg Med Chem Lett, 2012).
The source made the active and inactive calls. The calls are words filed in the database; no cut-off is given here.

Assays:
[1] = test system: Mus musculus; test: Antiobesity activity in high fat diet-fed C57BL/6 mouse expressing wild type MCHR1 gene assessed as reduction in body weight at 100 mg/kg, po daily measured for 34 weeks relative to control; format: functional; set-up: scale not given: the % may be the effect or the level left
How it was run: (§1)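 Wild-type and MCHR1-knockout female C57BL/6 mice given compound mixed into a 60% kCal fat high-fat diet. Body weight gain at study end compared with vehicle.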

[2] = test system: Mus musculus; test: Antiobesity activity in high fat diet-fed C57BL/6 mouse assessed as reduction in food intake at 3 to 10 mg/kg, po daily measured up to day 137 relative to control; format: functional, organism-based
[3] = test system: Mus musculus; test: Antiobesity activity in high fat diet-fed C57BL/6 mouse assessed as reduction in body weight at 3 mg/kg, po daily measured up to day 137 relative to control; format: functional, organism-based; set-up: dose 3 mg/kg
[4] = test system: Mus musculus; test: Antiobesity activity in high fat diet-fed C57BL/6 mouse assessed as reduction in body weight at 10 mg/kg, po daily measured up to day 137 relative to control; format: functional, organism-based; set-up: dose 10 mg/kg
How it was run: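 Male/female unspecified C57BL/6 mice weaned at 4–5 weeks and kept on high-fat diet for over 24 weeks before dosing. Body weight followed for 137 days against vehicle.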

[5] = test system: Mus musculus; test: Antiobesity activity in high fat diet-fed MCHR1-knockout C57BL/6 mouse assessed as reduction in body weight at 100 mg/kg, po daily measured for 34 weeks relative to control; format: functional, organism-based; set-up: dose 100 mg/kg; how it was run: as §1
[6] = biological target: Voltage-gated inwardly rectifying potassium channel KCNH2 (Homo sapiens, UniProt Q12809); test: Inhibition of human Erg expressed in HEK293 cells assessed as rubidium efflux after 4 hrs by atomic absorbance spectrometric analysis
Chain of Voltage-gated inwardly rectifying potassium channel KCNH2 (Q12809 whole entry): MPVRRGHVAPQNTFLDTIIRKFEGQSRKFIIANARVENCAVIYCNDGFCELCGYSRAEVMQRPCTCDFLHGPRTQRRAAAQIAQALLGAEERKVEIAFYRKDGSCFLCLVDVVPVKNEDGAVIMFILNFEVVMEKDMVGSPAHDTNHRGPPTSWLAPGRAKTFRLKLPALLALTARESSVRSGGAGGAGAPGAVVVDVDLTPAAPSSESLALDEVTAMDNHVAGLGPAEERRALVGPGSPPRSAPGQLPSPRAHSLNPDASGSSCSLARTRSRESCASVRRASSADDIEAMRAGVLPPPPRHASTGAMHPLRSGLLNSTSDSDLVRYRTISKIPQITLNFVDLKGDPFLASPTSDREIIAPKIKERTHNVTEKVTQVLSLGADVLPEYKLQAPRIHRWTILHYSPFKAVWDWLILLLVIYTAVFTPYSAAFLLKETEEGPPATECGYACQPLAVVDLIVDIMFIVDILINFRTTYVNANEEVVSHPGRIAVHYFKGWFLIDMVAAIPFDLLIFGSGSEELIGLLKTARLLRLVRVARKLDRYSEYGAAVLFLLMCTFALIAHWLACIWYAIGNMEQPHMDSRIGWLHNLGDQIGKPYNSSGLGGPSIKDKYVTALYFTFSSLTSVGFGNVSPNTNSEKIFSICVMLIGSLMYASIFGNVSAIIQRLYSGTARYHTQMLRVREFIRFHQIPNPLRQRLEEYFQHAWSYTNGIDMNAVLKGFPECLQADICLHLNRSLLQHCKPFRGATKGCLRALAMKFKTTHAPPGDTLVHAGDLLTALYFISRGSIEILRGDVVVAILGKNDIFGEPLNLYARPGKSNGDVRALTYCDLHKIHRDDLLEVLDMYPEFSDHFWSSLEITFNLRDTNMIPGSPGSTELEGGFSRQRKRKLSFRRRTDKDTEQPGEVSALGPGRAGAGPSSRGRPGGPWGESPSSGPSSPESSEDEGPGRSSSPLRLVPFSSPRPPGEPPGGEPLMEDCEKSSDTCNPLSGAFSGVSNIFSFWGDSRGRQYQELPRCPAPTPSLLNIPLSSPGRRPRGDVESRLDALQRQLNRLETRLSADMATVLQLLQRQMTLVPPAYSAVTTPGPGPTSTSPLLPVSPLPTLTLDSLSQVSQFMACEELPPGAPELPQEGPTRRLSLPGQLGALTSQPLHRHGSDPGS

[7] = biological target: Melanin-concentrating hormone receptor 1 (Homo sapiens, UniProt Q99705); test: Displacement of [125I]-MCH from MCHR1 after 2 hrs by scintillation counting
Chain of Melanin-concentrating hormone receptor 1 (Q99705 whole entry): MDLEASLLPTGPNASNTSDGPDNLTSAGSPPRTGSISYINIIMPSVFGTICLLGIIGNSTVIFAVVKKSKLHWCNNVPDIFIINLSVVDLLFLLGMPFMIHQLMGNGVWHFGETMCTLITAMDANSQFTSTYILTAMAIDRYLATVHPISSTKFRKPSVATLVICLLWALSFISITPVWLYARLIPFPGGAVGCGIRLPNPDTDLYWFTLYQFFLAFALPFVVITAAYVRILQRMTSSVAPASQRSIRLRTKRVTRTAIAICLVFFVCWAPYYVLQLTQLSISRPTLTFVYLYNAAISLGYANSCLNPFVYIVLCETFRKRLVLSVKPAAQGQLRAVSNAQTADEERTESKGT
How it was run: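 Competition binding on MCHR1 membrane preparation with 125I-MCH tracer. Compound diluted in 50 mM Tris pH 7.4, 10 mM MgCl2, 2.5 mM EDTA, 0.2% BSA. Incubation 2 h at 37 °C with shaking. Bound and free ligand separated by vacuum filtration through BSA-pretreated filter plates. Filters washed 4 times in Hepes/NaCl/BSA buffer, then counted by scintillation.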

Work on `C[C@H]1c2c([nH]c3ccc(C(F)(F)F)cc23)C[C@H]2CCN(CCC3(C(=O)O)CCCCC3)C[C@@H]21.Cl` yielded an Activity [1] of 33%.

`C[C@H]1c2c([nH]c3ccc(C(F)(F)F)cc23)C[C@H]2CCN(CCC3(C(=O)O)CCCCC3)C[C@@H]21` was tested, and the Activity [2] was “Active”, the Activity [3] was “Active” and the Activity [4] was “Active”. The Activity [5] was “inactive”.

With `C[C@H]1c2c([nH]c3ccc(C(F)(F)F)cc23)C[C@H]2CCN(CCCC3CCOCC3)C[C@@H]21` the IC50 [6] was 30 nM.

With `C[C@H]1c2c([nH]c3ccc(C(F)(F)F)cc23)C[C@H]2CCN(CCC3(C(=O)O)CCOCC3)C[C@@H]21` the IC50 [7] was 9 nM and the IC50 [6] was over 5000 nM.
